According to ChEMBL document CHEMBL1124186, “Synthesis and evaluation of tylosin-related macrolides modified at the aldehyde function: a new series of orally effective antibiotics” (1988):
Values after ≈ are worked out from the molar mass of the structure shown.

Experiments:
Streptococcus pyogenes [1] = test: In vitro antimicrobial activity against Streptococcus pyogenes C203; format: functional
Haemophilus influenzae [2] = test: In vitro antimicrobial activity against Haemophilus influenzae.; format: functional
Streptococcus pyogenes [3] = test: In vivo effective dose against experimental infections in rodent caused by Streptococcus pyogenes C203 when administered orally; format: functional; conditions: po
Staphylococcus aureus [4] = test: In vitro antimicrobial activity against Staphylococcus aureus X1; format: functional
Streptococcus pyogenes [5] = test: Activity against Streptococcus pyogenes C203 when administered sc; format: functional
Procedure, shortened: (§1)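 Mouse protection test: infected mice were dosed twice, at 1 and 5 h postinfection, either subcutaneously or orally. […] The result is expressed as ED50 in mg/kg × 2.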

Streptococcus pneumoniae [6] = test: In vitro antimicrobial activity against Streptococcus pneumoniae; format: functional
Streptococcus pyogenes [7] = test: Activity against Streptococcus pyogenes C203 when administered orally; format: functional; conditions: po; procedure, shortened: as §1
[8] = test system: Staphylococcus epidermidis; test: In vitro antimicrobial activity against Staphylococcus epidermidis EPI1; format: functional
Streptococcus pyogenes [9] = test: Anti microbial activity against Streptococcus pyogenes; format: functional
Streptococcus pyogenes [10] = test: In vivo effective dose against experimental infections in rodent caused by Streptococcus pyogenes C203 when administered sc; format: functional
Streptococcus [11] = test: In vitro antimicrobial activity against aerobic bacteria Streptococcus G Kruder; format: functional; conditions: Streptococcus; read-out: MIC
Rattus norvegicus [12] = test: Peripheral plasma levels in rats after oral administration of 100 mg/kg dose for 4 hr; format: functional, organism-based; set-up: dose 100 mg/kg
Procedure, shortened: (§2)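 Rats received 100 mg/kg orally and were sampled for peripheral plasma. Concentrations were measured by Micrococcus luteus agar-diffusion microbiological assay in Antibiotic Medium 1, with zone sizes converted using the standard curve for the appropriate compound. Each value is the average of three rats per time point.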

Mus musculus [13] = test: Peripheral plasma levels in mice after oral administration of 100 mg/kg dose for 4 hr; format: functional, organism-based; set-up: dose 100 mg/kg
Procedure, shortened: (§3)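 Mice were given the compound orally and sampled for peripheral plasma at each time point. Plasma was assayed microbiologically against Micrococcus luteus seeded in Antibiotic Medium 1. Inhibition zone sizes were read, and concentrations were calculated from each compound's own standard curve. Each value is the mean of five mice per time point.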

Streptococcus [14] = test: In vitro antimicrobial activity against aerobic bacteria Streptococcus D 9960; format: functional
Mus musculus [15] = test: Peripheral plasma levels in mice after oral administration of 100 mg/kg dose for 0.5 hr; format: functional, organism-based; set-up: dose 100 mg/kg; procedure, shortened: as §3
Haemophilus influenzae [16] = test: In vitro antimicrobial activity against aerobic bacteria Haemophilus influenzae MX366,; format: functional
Enterococcus faecium = test: In vitro antimicrobial activity against Streptococcus faecium X66; format: functional, streptococcus fae-cium
Streptococcus pneumoniae [17] = test: In vitro antimicrobial activity against aerobic bacteria Streptococcus pneumoniae B1-438; format: functional, streptococcus pneum
Mus musculus [18] = test: Peripheral plasma levels in mice after oral administration of 50 mg/kg dose for 0.5 hr; format: functional, organism-based; set-up: dose 50 mg/kg; procedure, shortened: as §3
Rattus norvegicus [19] = test: Peripheral plasma levels in rats after oral administration of 100 mg/kg dose for 0.25 hr; format: functional, organism-based; set-up: dose 100 mg/kg; procedure, shortened: as §2
Streptococcus [20] = test: In vitro antimicrobial activity against aerobic bacteria Streptococcus B 8; format: functional
Staphylococcus aureus [21] = test: In vitro antimicrobial activity against aerobic bacteria Staphylococcus aureus V140,; format: functional
Streptococcus pyogenes [22] = test: In vivo effective dose xperimental infections in rodent caused by Streptococcus pyogenes C203 when administered sc; format: functional
Staphylococcus aureus [23] = test: In vitro antimicrobial activity against aerobic bacteria Staphylococcus aureus 513E; format: functional
Rattus norvegicus [24] = test: Peripheral plasma levels in rats after oral administration of 100 mg/kg dose for 2 hr; format: functional, organism-based; set-up: dose 100 mg/kg; procedure, shortened: as §2
Staphylococcus aureus [25] = test: In vitro antimicrobial activity against aerobic bacteria Staphylococcus aureus X400; format: functional
Mus musculus [26] = test: Peripheral plasma levels in mice after oral administration of 50 mg/kg dose for 0.25 hr; format: functional, organism-based; set-up: dose 50 mg/kg; procedure, shortened: as §3
Streptococcus [27] = test: In vitro antimicrobial activity against aerobic bacteria Streptococcus B 5; format: functional
Streptococcus [28] = test: In vitro antimicrobial activity against aerobic bacteria Streptococcus D 2041; format: functional
Mus musculus [29] = test: Peripheral plasma levels in mice after oral administration of 50 mg/kg dose for 2 hr; format: functional, organism-based; set-up: dose 50 mg/kg; procedure, shortened: as §3
Staphylococcus aureus [30] = test: In vitro antimicrobial activity against aerobic bacteria Staphylococcus aureus V41; format: functional
Mus musculus [31] = test: Peripheral plasma levels in mice after oral administration of 100 mg/kg dose for 2 hr; format: functional, organism-based; set-up: dose 100 mg/kg; procedure, shortened: as §3
Mus musculus [32] = test: Peripheral plasma levels in mice after oral administration of 100 mg/kg dose for 0.25 hr; format: functional, organism-based; set-up: dose 100 mg/kg; procedure, shortened: as §3
Rattus norvegicus [33] = test: Peripheral plasma levels in rats after oral administration of 100 mg/kg dose for 0.5 hr; format: functional, organism-based; set-up: dose 100 mg/kg; procedure, shortened: as §2
Staphylococcus aureus [34] = test: In vitro antimicrobial activity against aerobic bacteria Staphylococcus aureus V135; format: functional
Haemophilus influenzae [35] = test: In vitro antimicrobial activity against aerobic bacteria Haemophilus influenzae 76; format: functional
Rattus norvegicus [36] = test: Peripheral plasma levels in rats after oral administration of 100 mg/kg dose for 1 hr; format: functional, organism-based; set-up: dose 100 mg/kg; procedure, shortened: as §2
Streptococcus [37] = test: In vitro antimicrobial activity against aerobic bacteria Streptococcus B 14; format: functional
Streptococcus [38] = test: In vitro antimicrobial activity against aerobic bacteria Streptococcus C 24; format: functional
Mus musculus [39] = test: Peripheral plasma levels in mice after oral administration of 50 mg/kg dose for 1 hr; format: functional, organism-based; set-up: dose 50 mg/kg; procedure, shortened: as §3
[40] = test system: Staphylococcus epidermidis; test: In vitro antimicrobial activity against aerobic bacteria Streptococcus epi 222; format: functional
Mus musculus [41] = test: Peripheral plasma levels in mice after oral administration of 100 mg/kg dose for 1 hr; format: functional, organism-based; set-up: dose 100 mg/kg; procedure, shortened: as §3
Streptococcus [42] = test: In vitro antimicrobial activity against aerobic bacteria Streptococcus D 8043; format: functional
Streptococcus sanguinis = test: In vitro antimicrobial activity against aerobic bacteria Streptococcus sanguis MX132; format: functional
Streptococcus viridans = test: In vitro antimicrobial activity against aerobic bacteria Streptococcus viridans 9943; format: functional
[43] = test system: Staphylococcus epidermidis; test: In vitro antimicrobial activity against aerobic bacteria Streptococcus epi 270; format: functional

## CC[C@H]1OC(=O)C[C@@H](O)[C@H](C)[C@@H](O[C@@H]2O[C@H](C)[C@@H](O[C@H]3C[C@@](C)(O)[C@@H](O)[C@H](C)O3)[C@H](N(C)C)[C@H]2O)[C@@H](C)C[C@@H](C)C(=O)/C=C/C(C)=C/[C@@H]1CO[C@@H]1O[C@H](C)[C@@H](O)[C@@H](OC)[C@H]1OC [DEFORMYLTYLOSIN]
Streptococcus pyogenes [1]
  MIC: 1 µg/mL (≈ 1.13 µM)
Haemophilus influenzae [2]
  MIC: 128 µg/mL (≈ 144 µM)
Streptococcus pyogenes [3]
  ED50: 12 mg/kg
Staphylococcus aureus [4]
  MIC: 0.5 µg/mL (≈ 0.563 µM)
Streptococcus pyogenes [5]
  ED50: 2 mg/kg
Streptococcus pneumoniae [6]
  MIC: 32 µg/mL (≈ 36 µM)
Streptococcus pyogenes [7]
  ED50: 12 mg/kg
[8]
  MIC: 1 µg/mL (≈ 1.13 µM)
Streptococcus pyogenes [9]
  MIC: 1 µg/mL (≈ 1.13 µM)
Streptococcus pyogenes [10]
  ED50: 2 mg/kg

## CC[C@H]1OC(=O)C[C@@H](O)[C@H](C)[C@@H](O[C@@H]2O[C@H](C)[C@@H](O[C@H]3C[C@@](C)(O)[C@@H](O)[C@H](C)O3)[C@H](N(C)C)[C@H]2O)[C@@H](CCOc2ccccc2)C[C@@H](C)C(=O)/C=C/C(C)=C/[C@@H]1CO[C@@H]1O[C@H](C)[C@@H](O)[C@@H](OC)[C@H]1OC
Streptococcus pyogenes [1]
  MIC: 2 µg/mL (≈ 2.01 µM)
Streptococcus [11]
  MIC: > 128 µg/mL
Rattus norvegicus [12]
  Concentration: 2.6 µg/mL
Mus musculus [13]
  Concentration: 3.5 µg/mL
Streptococcus [14]
  MIC: 128 µg/mL (≈ 129 µM)
Mus musculus [15]
  Concentration: 7.4 µg/mL
Haemophilus influenzae [2]
  MIC: > 128 µg/mL
Haemophilus influenzae [16]
  MIC: 128 µg/mL (≈ 129 µM)
Enterococcus faecium
  MIC: 128 µg/mL (≈ 129 µM)
Streptococcus pneumoniae [17]
  MIC: > 128 µg/mL
Staphylococcus aureus [4]
  MIC: 1 µg/mL (≈ 1.01 µM)
Mus musculus [18]
  Concentration: 2 µg/mL
Rattus norvegicus [19]
  Concentration: 0.2 µg/mL
Streptococcus [20]
  MIC: 128 µg/mL (≈ 129 µM)
Staphylococcus aureus [21]
  MIC: 2 µg/mL (≈ 2.01 µM)
Streptococcus pyogenes [22]
  ED50: > 6.3 mg/kg
Staphylococcus aureus [23]
  MIC: 1 µg/mL (≈ 1.01 µM)
Rattus norvegicus [24]
  Concentration: 2.7 µg/mL
Staphylococcus aureus [25]
  MIC: 2 µg/mL (≈ 2.01 µM)
Mus musculus [26]
  Concentration: 1.6 µg/mL
Streptococcus [27]
  MIC: 128 µg/mL (≈ 129 µM)
Streptococcus [28]
  MIC: > 128 µg/mL
Mus musculus [29]
  Concentration: 1.2 µg/mL
Staphylococcus aureus [30]
  MIC: 1 µg/mL (≈ 1.01 µM)
Mus musculus [31]
  Concentration: 4 µg/mL
Mus musculus [32]
  Concentration: 7.9 µg/mL
Rattus norvegicus [33]
  Concentration: 0.6 µg/mL
[8]
  MIC: 1 µg/mL (≈ 1.01 µM)
Staphylococcus aureus [34]
  MIC: 1 µg/mL (≈ 1.01 µM)
Haemophilus influenzae [35]
  MIC: > 128 µg/mL
Rattus norvegicus [36]
  Concentration: 2 µg/mL
Streptococcus [37]
  MIC: 128 µg/mL (≈ 129 µM)
Streptococcus [38]
  MIC: 1 µg/mL (≈ 1.01 µM)
Mus musculus [39]
  Concentration: 2.3 µg/mL
[40]
  MIC: 1 µg/mL (≈ 1.01 µM)
Mus musculus [41]
  Concentration: 6 µg/mL
Streptococcus [42]
  MIC: 128 µg/mL (≈ 129 µM)
Streptococcus sanguinis
  MIC: 8 µg/mL (≈ 8.05 µM)
Streptococcus viridans
  MIC: > 128 µg/mL
[43]
  MIC: > 128 µg/mL
